Consider one compound from ChEMBL document CHEMBL1158120, “Cytotoxic oxygenated triterpenoid saponins from Symplocos chinensis” (J Nat Prod, 2006).

Common to all, as to format: functional, cell-based
Assay [1] deals with HCT-8. Description: Cytotoxicity against human HCT8 cells by MTT assay. The gist of the method: (§1)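 MTT read-out of tumour-cell viability. IC50 values in µM are reported as means of three independent experiments.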
In general terms: Formazan colour is commonly taken as a measure of viable cells.

In assay [2] the test system is Bel-7402. Description: Cytotoxicity against human Bel-7402 cells by MTT assay. The gist of the method:
as §1

In assay [3] the test system is BGC-823. Briefly: Cytotoxicity against human BGC-823 cells by MTT assay. The gist of the method: as §1
Assay [4] deals with A2780. Briefly: Cytotoxicity against human A2780 cells by MTT assay. The gist of the method:
as §1

Assay [5] relates to A549. Description: Cytotoxicity against human A549 cells by MTT assay. The gist of the method:
as §1

Bounds are passed on as bounds.

As a reminder, the IC50 is the concentration at which inhibition is half-maximal. A high value points to lower potency. For `CCC(C)C(=O)O[C@H]1[C@H](OC(=O)/C=C/c2ccccc2)C(C)(C)C[C@H]2C3=CC[C@@H]4[C@@]5(C)CC[C@H](O[C@@H]6O[C@H](C(=O)O)[C@@H](O)[C@H](O)[C@H]6O[C@@H]6O[C@H](CO)[C@@H](O)[C@H](O)[C@H]6O)C(C)(C)[C@@H]5CC[C@@]4(C)[C@]3(C)[C@@H](O)[C@@H](O)[C@]21CO` (stereo not given in full) [SYMPLOCOSOSIDE N], the IC50 is 1800 nM in assay [1]; 1700 nM in assay [2]; more than 10000 nM in assay [3]; 3200 nM in assay [4]; more than 10000 nM in assay [5].
